Tests used:
Leishmania amazonensis = assay: Antileishmanial activity against Leishmania amazonensis MHOM/BR/76/LTB-012 axenic amastigotes after 72 hrs by MTT assay; type: functional, organism-based; settings: MHOM/BR/76/LTB-012, 72 h
In short: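 Axenic amastigotes kept by weekly subpassage in MAA/20 medium, 32 ± 1 °C, 5% CO2. Seeded in 96-well plates. Compounds in DMSO tested at four concentrations (50–0.05 µg/mL or 50–0.2 µg/mL, depending on compound) for 72 h. MTT added for 4 h, stopped with 2-propanol/SDS, OD read at 570 nm. % inhibition computed against untreated control; IC50 from inhibition curve. Triplicates; amphotericin B reference.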

Vero = assay: Cytotoxicity against african green monkey Vero cells assessed as [3H]-hypoxanthine incorporation after 48 hrs; type: cell-based; settings: Chlorocebus sabaeus
In short: (§1)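 Cells grown in RPMI with 10% fetal calf serum and exposed to serial compound dilutions for 48 h. Growth measured by [3H]-hypoxanthine incorporation relative to untreated control cultures. Inhibition percentages plotted versus concentration; IC50 read graphically.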

MCF7 = assay: Cytotoxicity against human MCF7 cells assessed as [3H]-hypoxanthine incorporation after 48 hrs; type: cell-based; in short: as §1
[1] = Cytotoxicity against mouse peritoneal macrophages assessed as cell viability after 48 hrs by hematocytometer; type: cell-based; settings: Peritoneal macrophage cell

Structure (SMILES) | IC50 (Leishmania amazonensis) [µM] | IC50 (Vero) [µM] | IC50 (MCF7) [µM] | IC50 [1] [µM]
CC(=O)O[C@H](c1ccc2c(c1)OCO2)[C@H]1C(=O)OC[C@@H]1C(=O)c1ccc2c(c1)OCO2 [SANGUINOLIGNAN D] | 69.7 | 82.1 | 17.1 | –
O=C(O)/C=C/c1ccc(O)c(O)c1 [CAFFEIC ACID] | 17.8 | > 550 | > 550 | > 550
C[C@@H]1[C@H](O)[C@@H](C)/C=C/C=C/C=C/C=C/C=C/C=C/C=C/[C@H](O[C@@H]2O[C@H](C)[C@@H](O)[C@H](N)[C@@H]2O)C[C@@H]2O[C@](O)(C[C@@H](O)C[C@@H](O)[C@H](O)CC[C@@H](O)C[C@@H](O)CC(=O)O[C@H]1C)C[C@H](O)[C@H]2C(=O)O [AMPHOTERICIN B] | 0.11 | – | – | 3.6
CCCCCCC[C@H](C)OC(=O)/C=C/c1ccc(O)c(O)c1 | 1.8 | 31 | 3.2 | 12.7
O=C1OC[C@H]([C@H](O)c2ccc3c(c2)OCO3)[C@H]1C(=O)c1ccc2c(c1)OCO2 [SANGUINOLIGNAN A] | 36.7 | 109 | 146 | > 260
CCC[C@H](C)OC(=O)/C=C/c1ccc(O)c(O)c1 | 2 | 62 | 14 | 72
O=C(CC(CO)C(=O)c1ccc2c(c1)OCO2)c1ccc2c(c1)OCO2 (stereo not given) [JUSTIFLORINOL] | > 140 | > 281 | 140 | –
CCCCC[C@H](C)OC(=O)/C=C/c1ccc(O)c(O)c1 | 10 | 89.8 | 10.6 | 16.1
O=C1OC[C@H]([C@H](O)c2ccc3c(c2)OCO3)[C@H]1Cc1ccc2c(c1)OCO2 | 79.4 | 114 | 151 | –
OC[C@H](Cc1ccc2c(c1)OCO2)[C@H](CO)Cc1ccc2c(c1)OCO2 [DIHYDROCUBEBIN] | > 140 | 83.8 | 89.4 | –
O=C1OC[C@@H]([C@H](O)c2ccc3c(c2)OCO3)[C@H]1C(=O)c1ccc2c(c1)OCO2 [SANGUINOLIGNAN B] | > 130 | > 260 | 250 | –
COc1ccc([C@@H](OC(C)=O)[C@H]2COC(=O)[C@@H]2C(=O)c2ccc3c(c2)OCO3)cc1OC [SANGUINOLIGNAN C] | 105 | > 226 | 79.2 | –
